Experimental data published in PubChem BioAssay AID602319 (The Scripps Research Institute Molecular Screening Center, 2012).
Active and inactive are the calls of the source.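 Rule for the calls: active = inhibition of at least 50% at 0.01 µM compound; inactive = the rest.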

Molecular target: Monoacylglycerol lipase ABHD6 (Mus musculus) (UniProt Q8R2Y0)
Test: off-target ABHD6 activity blockade – biochemical, gel-based competitive ABPP, fluorescence, mouse, in vitro, selectivity assay for DAGLb inhibitor project, late-stage follow-up (AID 602319)
Conditions: Neuro-2A membrane proteome, HT-01 probe, stronger effect = higher value
Outline: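 System: Neuro-2A cell membrane proteome, native mouse ABHD6 / Input: proteome 1 mg/mL / Measure: % inhibition relative to DMSO control / Signal: SDS-PAGE with in-gel fluorescence scan, band integrated optical density / Timing: 30 min compound, 30 min probe, 37 °C / Buffer or medium: Dulbecco's phosphate-buffered saline (DPBS)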

Sequence of Monoacylglycerol lipase ABHD6 (Mus musculus) (Q8R2Y0 whole entry, looked up): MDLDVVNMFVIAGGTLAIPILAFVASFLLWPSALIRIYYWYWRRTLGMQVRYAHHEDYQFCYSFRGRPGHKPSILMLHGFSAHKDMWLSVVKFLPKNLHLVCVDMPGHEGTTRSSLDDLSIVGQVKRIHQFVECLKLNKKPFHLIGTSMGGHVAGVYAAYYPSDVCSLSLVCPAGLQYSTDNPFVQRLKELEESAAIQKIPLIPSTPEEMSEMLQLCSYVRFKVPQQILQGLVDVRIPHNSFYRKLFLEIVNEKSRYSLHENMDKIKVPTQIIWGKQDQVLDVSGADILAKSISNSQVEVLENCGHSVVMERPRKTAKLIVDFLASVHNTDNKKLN

| Structure (SMILES) | inhibition (ABHD6 inhibition, at 0.001 µM) | inhibition (at 0.01 µM) |
| --- | --- | --- |
| O=C(N1CCCCC1c1ccccc1)n1cc(-c2ccc(-c3ccc(CO)cc3)cc2)nn1 (centres undefined) | 18% | 47% (inactive) |
| O=C(O)c1ccc(-c2ccc(-c3cn(C(=O)N4CCCCC4CCc4ccccc4)nn3)cc2)cc1 (centres undefined) | 7% | 10% (inactive) |
| O=C(O)c1cccc(-c2ccc(-c3cn(C(=O)N4CCCCC4CCc4ccccc4)nn3)cc2)c1 (centres undefined) | 33% | 94% |
| O=C(c1ccc(-c2ccc(-c3cn(C(=O)N4CCCCC4c4ccccc4)nn3)cc2)cc1)N1CCCCC1 (centres undefined) | 35% | 94% |
| COc1ccc(-c2ccc(-c3cn(C(=O)N4CCCCC4c4ccccc4)nn3)cc2)cc1 (centres undefined) | 8% | 18% (inactive) |
| O=C(N1CCCCC1c1ccccc1)n1cc(C(O)(c2ccccc2)c2ccccc2)nn1 (centres undefined) | 32% | 47% (inactive) |
| NC(=O)c1ccc(-c2ccc(-c3cn(C(=O)N4CCCCC4c4ccccc4)nn3)cc2)cc1 (centres undefined) | 17% | 27% (inactive) |
| O=C(c1ccc(-c2ccc(-c3cn(C(=O)N4CCCCC4Cc4ccccc4)nn3)cc2)cc1)N1CCCCC1 (centres undefined) | 9% | 79% |
| O=C(O)c1cccc(-c2ccc(-c3cn(C(=O)N4CCCCC4c4ccccc4)nn3)cc2)c1 (centres undefined) | 36% | 100% |
| O=C(N1CCCCC1c1ccccc1)n1cc(-c2ccc(-c3ccccc3)cc2)nn1 (centres undefined) | 18% | 66% |
| O=C(N1CCCCC1CCc1ccccc1)n1cc(-c2ccc(-c3ccccc3)cc2)nn1 (centres undefined) | 21% | 40% (inactive) |

More lines, now with the values ahead:

| inhibition (ABHD6 inhibition, at 0.001 µM) | inhibition (at 0.01 µM) | Structure (SMILES) |
| --- | --- | --- |
| 38% | 98% | O=C(N1CCCCC1c1ccccc1)n1cc(-c2ccc(-c3ccccc3CO)cc2)nn1 (centres undefined) |
| 32% | 90% | COc1ccccc1-c1ccc(-c2cn(C(=O)N3CCCCC3c3ccccc3)nn2)cc1 (centres undefined) |
| 53% | 100% | COc1ccccc1-c1ccc(-c2cn(C(=O)N3CCCC(Cc4ccccc4)C3)nn2)cc1 (centres undefined) |
| 78% | 100% | COc1ccccc1-c1ccc(-c2cn(C(=O)N3CCC(Cc4ccccc4)CC3)nn2)cc1 |
| 27% | 70% | COc1ccccc1-c1ccc(-c2cn(C(=O)N3CCCCC3CCc3ccccc3)nn2)cc1 (centres undefined) |
| 41% | 90% | O=C(N1CCCCC1Cc1ccccc1)n1cc(-c2ccc(-c3cccc(CO)c3)cc2)nn1 (centres undefined) |
